Test results: ChEMBL document CHEMBL4414550, “Binding of Monovalent and Bivalent Ligands by Transthyretin Causes Different Short- and Long-Distance Conformational Changes” (J Med Chem, 2019)
One block for each compound: values may come before it. Active and inactive are the calls of the source. No cut-off for these calls is given here.

Experiments:
[1] = target: Transthyretin (Homo sapiens) (UniProt P02766); assay: Binding affinity to His6-tagged wild-type TTR (unknown origin) expressed in Escherichia coli BL21 star (DE3) assessed as assignment of protein resonance by TROSY [1H-13C-15N] HNCA spectroscopy
Method in brief: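 3D HNCA spectra of TTR acquired in the presence of ligand to confirm the backbone resonance assignment. The assignment was made de novo from TROSY multidimensional experiments at 310 K, pH 7.0 and 7.4.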

[2] = target: Transthyretin (Homo sapiens) (UniProt P02766); assay: Binding affinity to His6-tagged wild-type TTR (unknown origin) expressed in Escherichia coli BL21 star (DE3) at 0.5:1 ratio of test compound to protein by 2D TROSY [1H-15N] spectroscopy
Method in brief: (§1)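 50 μM TTR in 600 μL titrated with ligand from 10 mM stocks in DMSO-d6 (up to 6 μL; at most 1% v/v DMSO-d6). 2D [1H,15N] TROSY spectra recorded at ligand/protein ratios 0, 0.5, 1.0, 1.5 and 2.0 for the monovalent ligand and 0, 0.5 and 1.0 for the bivalent ligand. Per-residue amide shifts were expressed as a combined chemical shift change in ppm.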

[3] = target: Transthyretin (Homo sapiens) (UniProt P02766); assay: Binding affinity to wild-type TTR (unknown origin) assessed as increase in bound resonance at L55 residue at 0.5:1 to 1:1 ratio of compound to protein by 2D TROSY [1H-15N] spectroscopy; method in brief: as §1
[4] = target: Transthyretin (Homo sapiens) (UniProt P02766); assay: Binding affinity to wild-type TTR (unknown origin) assessed as induction of chemical shift at H90 residue at 1:1 ratio of compound to protein by 2D TROSY [1H-15N] spectroscopy; method in brief: as §1
[5] = target: Transthyretin (Homo sapiens) (UniProt P02766); assay: Binding affinity to wild-type TTR (unknown origin) assessed as induction of chemical shift perturbation at A120 residue at 1:1 ratio of compound to protein by 2D TROSY [1H-15N] spectroscopy; method in brief: as §1
[6] = target: Transthyretin (Homo sapiens) (UniProt P02766); assay: Binding affinity to His6-tagged wild-type TTR (unknown origin) expressed in Escherichia coli BL21 star (DE3) at 1:1 ratio of test compound to protein by 2D TROSY [1H-15N] spectroscopy; method in brief: as §1
[7] = target: Transthyretin (Homo sapiens) (UniProt P02766); assay: Binding affinity to wild-type TTR (unknown origin) assessed as induction of chemical shift at E72 residue at 0.6:1 to 1:1 ratio of compound to protein by 2D TROSY [1H-15N] spectroscopy; method in brief: as §1
[8] = target: Transthyretin (Homo sapiens) (UniProt P02766); assay: Binding affinity to wild-type TTR (unknown origin) assessed as induction of chemical shift at L17 residue at 0.6:1 to 1:1 ratio of compound to protein by 2D TROSY [1H-15N] spectroscopy; method in brief: as §1
[9] = target: Transthyretin (Homo sapiens) (UniProt P02766); assay: Binding affinity to wild-type TTR (unknown origin) assessed as induction of chemical shift at A19 residue at 0.6:1 to 1:1 ratio of compound to protein by 2D TROSY [1H-15N] spectroscopy; method in brief: as §1
[10] = target: Transthyretin (Homo sapiens) (UniProt P02766); assay: Binding affinity to wild-type TTR (unknown origin) assessed as induction of chemical shift at R21 residue at 0.6:1 to 1:1 ratio of compound to protein by 2D TROSY [1H-15N] spectroscopy; method in brief: as §1
[11] = target: Transthyretin (Homo sapiens) (UniProt P02766); assay: Binding affinity to wild-type TTR (unknown origin) assessed as induction of chemical shift at G22 residue at 0.6:1 to 1:1 ratio of compound to protein by 2D TROSY [1H-15N] spectroscopy; method in brief: as §1
[12] = target: Transthyretin (Homo sapiens) (UniProt P02766); assay: Binding affinity to wild-type TTR (unknown origin) assessed as induction of chemical shift at L58 residue at 0.6:1 to 1:1 ratio of compound to protein by 2D TROSY [1H-15N] spectroscopy; method in brief: as §1
[13] = target: Transthyretin (Homo sapiens) (UniProt P02766); assay: Binding affinity to wild-type TTR (unknown origin) assessed as induction of chemical shift at H88 residue at 0.6:1 to 1:1 ratio of compound to protein by 2D TROSY [1H-15N] spectroscopy; method in brief: as §1
[14] = target: Transthyretin (Homo sapiens) (UniProt P02766); assay: Binding affinity to wild-type TTR (unknown origin) assessed as induction of chemical shift at E92 residue at 0.6:1 to 1:1 ratio of compound to protein by 2D TROSY [1H-15N] spectroscopy; method in brief: as §1
[15] = target: Transthyretin (Homo sapiens) (UniProt P02766); assay: Binding affinity to wild-type TTR (unknown origin) assessed as induction of chemical shift at T96 residue at 0.6:1 to 2:1 ratio of compound to protein by 2D TROSY [1H-15N] spectroscopy; conditions: in the assay text read “0.6:1 to 1:1 ratio” for “0.6:1 to 2:1 ratio”; method in brief: as §1
[16] = target: Transthyretin (Homo sapiens) (UniProt P02766); assay: Binding affinity to wild-type TTR (unknown origin) assessed as induction of chemical shift at A108 residue at 0.6:1 to 1:1 ratio of compound to protein by 2D TROSY [1H-15N] spectroscopy; method in brief: as §1
[17] = target: Transthyretin (Homo sapiens) (UniProt P02766); assay: Binding affinity to wild-type TTR (unknown origin) assessed as induction of chemical shift at A109 residue at 0.6:1 to 1:1 ratio of compound to protein by 2D TROSY [1H-15N] spectroscopy; method in brief: as §1
[18] = target: Transthyretin (Homo sapiens) (UniProt P02766); assay: Binding affinity to wild-type TTR (unknown origin) assessed as induction of chemical shift at L110 residue at 0.6:1 to 1:1 ratio of compound to protein by 2D TROSY [1H-15N] spectroscopy; method in brief: as §1
[19] = target: Transthyretin (Homo sapiens) (UniProt P02766); assay: Binding affinity to wild-type TTR (unknown origin) assessed as induction of chemical shift at Y114 residue at 0.6:1 to 1:1 ratio of compound to protein by 2D TROSY [1H-15N] spectroscopy; method in brief: as §1
[20] = target: Transthyretin (Homo sapiens) (UniProt P02766); assay: Binding affinity to wild-type TTR (unknown origin) assessed as induction of chemical shift at S117 residue at 0.6:1 to 1:1 ratio of compound to protein by 2D TROSY [1H-15N] spectroscopy; method in brief: as §1
[21] = target: Transthyretin (Homo sapiens) (UniProt P02766); assay: Binding affinity to wild-type TTR (unknown origin) assessed as induction of chemical shift at T118 residue at 0.6:1 to 1:1 ratio of compound to protein by 2D TROSY [1H-15N] spectroscopy; method in brief: as §1
[22] = target: Transthyretin (Homo sapiens) (UniProt P02766); assay: Binding affinity to wild-type TTR (unknown origin) assessed as chemical shift perturbation at protein dimer-dimer interface at 1:1 ratio of compound to protein by 2D TROSY [1H-15N] spectroscopy; method in brief: as §1
[23] = target: Transthyretin (Homo sapiens) (UniProt P02766); assay: Binding affinity to wild-type TTR (unknown origin) assessed as chemical shift perturbation at DE loops at 1:1 ratio of compound to protein by 2D TROSY [1H-15N] spectroscopy; method in brief: as §1
[24] = target: Transthyretin (Homo sapiens) (UniProt P02766); assay: Binding affinity to wild-type TTR (unknown origin) assessed as chemical shift perturbation at H1 helix at 1:1 ratio of compound to protein by 2D TROSY [1H-15N] spectroscopy; method in brief: as §1
[25] = target: Transthyretin (Homo sapiens) (UniProt P02766); assay: Binding affinity to wild-type TTR (unknown origin) assessed as chemical shift perturbation at EH1 loops at 1:1 ratio of compound to protein by 2D TROSY [1H-15N] spectroscopy; method in brief: as §1
[26] = target: Transthyretin (Homo sapiens) (UniProt P02766); assay: Binding affinity to wild-type TTR (unknown origin) assessed as chemical shift perturbation at CD loops at 1:1 ratio of compound to protein by 2D TROSY [1H-15N] spectroscopy; method in brief: as §1
[27] = target: Transthyretin (Homo sapiens) (UniProt P02766); assay: Binding affinity to wild-type TTR (unknown origin) assessed as induction of chemical shift perturbation at V93 residue at 1:1 ratio of compound to protein by 2D TROSY [1H-15N] spectroscopy; method in brief: as §1
[28] = target: Transthyretin (Homo sapiens) (UniProt P02766); assay: Binding affinity to wild-type TTR (unknown origin) assessed as chemical shift perturbation at K9 residue at 1:1 ratio of compound to protein by 2D TROSY [1H-15N] spectroscopy; method in brief: as §1
[29] = target: Transthyretin (Homo sapiens) (UniProt P02766); assay: Binding affinity to wild-type TTR (unknown origin) assessed as formation of hydrogen bond between A25 and T49 at 1:1 ratio of compound to protein by 2D TROSY [1H-15N] spectroscopy

Activity [1]: Active
Activity [2]: Active
Activity [3]: Active
Activity [4]: Active
Activity [5]: Active
Structure (SMILES): O=C(O)c1ccc2nc(-c3cc(Cl)cc(Cl)c3)oc2c1

Activity [1]: Active
Activity [2]: Active
Activity [6]: Active
Activity [7]: Active
Activity [8]: inactive
Activity [9]: inactive
Activity [10]: inactive
Activity [11]: inactive
Activity [12]: inactive
Activity [13]: inactive
Activity [14]: inactive
Activity [15]: inactive
Activity [16]: inactive
Activity [17]: inactive
Activity [18]: inactive
Activity [19]: inactive
Activity [20]: inactive
Activity [21]: inactive
Activity [3]: Active
Activity [4]: Active
Activity [5]: Active
Activity [22]: Active
Activity [23]: Active
Activity [24]: Active
Activity [25]: Active
Activity [26]: Active
Activity [27]: Active
Activity [28]: Active
Activity [29]: Active
Structure (SMILES): O=C(O)c1ccccc1Nc1cc(Cl)c(OCCCCCCCOc2c(Cl)cc(Nc3ccccc3C(=O)O)cc2Cl)c(Cl)c1
